T cruzi repl = blocks replication of Trypanosoma cruzi; T. cruzi beta-gal in NIH3T3, luminescence, 90 h; inhibition, % (concentration not given with the values); 300,000 compounds, 1.4% hits; AID 1885;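 active = mean inhibition across valid replicates above about 55%, limit read from the data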;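 note: signal also drops with host cell toxicity which is not excluded here; 0% = plate median of DMSO wells and 100% = zero luminescence signal; higher percent means less beta-gal luminescence so fewer parasites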
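Test system: β-gal T. cruzi (Tulahuen C4) inside NIH/3T3 cells / Quantity: 5,000 cells/well / Measured by: luminescence from GalScreen with 0.05% NP40, read after 60 min / Medium: DMEM plus 2% FBS / Measure: parasite load inhibition, % / Reagent: Tulahuen C4 trypomastigotes, 5000/well / Schedule: co-culture of at least 90 h after 3 h attachment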
L major viab = Leishmania major promastigote growth inhibition. Leishmania major promastigotes, resazurin fluorescence viability. 200,000 compounds, 9% hits. inhibition, % at 10 µM; in the data active = inhibition above about 50%;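 note: promastigotes grown with compound for 44 hours at 28 °C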
Dynein transport = dynein cargo transport inhibition. 220,000 compounds, 0.47% hits. z-score, hits read low. 3617.4 mouse cells, GR-EGFP nuclear translocation imaging; test concentration mostly 20 µM; stimulated with dexamethasone, 1 µM; hits give low values;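 active = plate z-score of nuclear minus cytoplasmic receptor signal below a set negative limit, without overly bright fluorescence or cell loss, cut at about -3.5 in these data, passing the limit was not always enough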;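 note: z-score of nuclear minus cytoplasmic ring GR-EGFP intensity difference per well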
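Buffer or medium: tet-free, stripped-serum medium; reagent: dexamethasone at 1.0 µM final, 30 min; incubation: 48 h induction, 1 h compound, 30 min dex at 37 °C; measured by: formaldehyde fixation, Hoechst nuclear stain, 10x automated fluorescence imaging; read-out: nuclear-to-cytoplasmic GR-EGFP distribution per well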
CHOP UPR activ = activators of apoptotic arm of unfolded protein response (CHOP); CHO-CHOP luciferase reporter, UPR activation, luminescence; percent of tunicamycin response over DMSO baseline; activation, % at 10 µM; 330,000 compounds, 0.34% hits; AID 449763;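 active = at 10 µM dose, activation of 40% or more, normalized to positive control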;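 note: 100% = tunicamycin at 10 µg/mL and 0% = DMSO alone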
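System: CHO-CHOP luciferase reporter cell line | Buffer or medium: F12 medium containing 10% fetal bovine serum | Doses: One dose, 10 µM in 0.5% DMSO | Times: 6 h compound exposure at 37 °C after overnight seeding | Signal: Luciferase luminescence | Read-out: % activation vs tunicamycin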
UPR XBP1 act = activators of adaptive arm of unfolded protein response (XBP1) | CHO-XBP1 luciferase reporter, IRE1-XBP1 UPR activation, luminescence; percent of tunicamycin response, DMSO as zero | activation, % at 20 µM | 330,000 compounds, 0.33% hits;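 active = versus positive control, 20 µM dose yields 30% or more activation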;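 note: 100% = tunicamycin at 10 µg/mL and 0% = DMSO only wells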
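Material: CHO cell line with stable XBP1 luciferase reporter; buffer or medium: F12 medium containing 10% fetal bovine serum; compound: single point, 20 µM final compound, 1% DMSO; incubation: 6 h treatment, 37 °C; measured by: glow luminescence from Steady-Glo reagent; evaluation: activation, % of tunicamycin; control set: tunicamycin high, DMSO low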
CHOP inh = CHOP inhibition in unfolded protein response. CHO-K1 CHOP-promoter luciferase, tunicamycin-induced, 15-18 h. AID 2732. 220,000 compounds, 3.8% hits. inhibition, % at 10 µM;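 active = compounds that reduced the stress-induced luciferase reporter signal by more than about 70% of percent inhibition, limit read from the data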;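 note: 0% = tunicamycin plus vehicle and 100% = wells without tunicamycin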
* hit, by the source's call; / = no result shown; ! = not confirmed by another sample. The sample as a whole holds a higher share of hits than the screen did.

SMILES	T cruzi repl	L major viab	Dynein transport	CHOP UPR activ	UPR XBP1 act	CHOP inh
COc1ccc(CN2C[C@H](Cc3ccccc3)[C@@H](CC(=O)Nc3ccccc3)C2=O)cc1	16	/	/	-2	-2	/
O=[N+]([O-])c1cnc(Nc2ccccc2)nc1Nc1ccccc1	-17	/	/	0	-1	/
CC(C)(O)C#Cc1ccc(CN2CCCC(CO)(Cc3cccc(Cl)c3)C2)cc1 (stereo unspecified)	58*	97*	-0.46	-1	-1	54
O=C(OCc1cc(=O)n2c(n1)sc1ccccc12)c1ccc(O)cc1	6	59*	2	3	1	30
C=C(C)COc1ccc(-c2ncncc2Oc2ccc(OC)cc2)c(O)c1	/	66*	1.4	1	-2	34
CCc1cccc(CC)c1NC(=O)COC(=O)CC1c2ccccc2CCN1S(=O)(=O)c1ccc(F)cc1 (stereo unspecified)	7	98*	-0.5	3	1	5
CC(C)(C)c1ccc(NC(=O)COC(=O)c2ccc([N+](=O)[O-])s2)cc1	/	58*	-0.25	/	/	53
COc1c(S(=O)(=O)NCCN2CCOCC2)ccc(Cl)c1Cl	7	67*	-1	2	-5	11
O=C(Nc1ccc(NC(=S)NC(=O)C(c2ccccc2)c2ccccc2)cc1)c1ccccc1	28	98*	-1.1	1	-4	/
Cc1ccc(NC2=C(N3CCCCC3)C(=O)c3ccccc3C2=O)cc1	66*	97*	-0.22	-2	2	-27
c1ccc(CN2CCN(c3nc(-c4ccccc4)nc4ccccc34)CC2)cc1	44	68*	0.16	1	2	33
O=S(=O)(NNC(=S)Nc1ccc(S(=O)(=O)Nc2ncccn2)cc1)c1ccc(Br)cc1	-1	/	/	-1	-5	/
O=C(CC(Sc1ccc(Br)cc1)C(=O)O)c1ccc(Br)cc1 (stereo unspecified)	55*	/	/	0	-6	/
CC(C)C(=O)N1CCN(c2cc(N3CCN(C)CC3)c(F)cc2[N+](=O)[O-])CC1	77*	96*	-0.028	0	-2	8
CCCOCc1ccc(O)c2ncccc12	57*	/	-0.057	28	12	-24
Cc1ccc(C2=CSC3=NCCN23)c(C)c1	-8	-6	-0.3	-4	4	24
CCN1CCN(c2cc(N3CCc4ccccc4C3)c(F)cc2[N+](=O)[O-])CC1	28	61*	-1.8	3	2	15
CCCc1nn2c(=O)cc(CSCC(=O)Nc3ccccc3OC)nc2s1	3	/	/	1	-4	/
COc1ccc(CC2(C)OC(c3ccc(C)cc3)=NN2C(C)=O)cc1 (stereo unspecified)	3	10	-0.7	2	1	59
Cc1nn(CC(C)C)c2sc(C(=O)NC3CC(C)(C)NC(C)(C)C3)cc12	23	/	/	0	2	/
COc1cc(/C=C/c2ccc3cccc(O)c3n2)c(Br)cc1O	56*	/	/	19	26	/
Cc1ccc(-c2nc3cc(Br)cnc3nc2-c2ccc(C)cc2)cc1	58*	26	0.7	0	-2	4
CN(C)CCCN1c2ccccc2Sc2ccc(Cl)cc21	22	83*	0.57	0	-2	9
O=C(CCNC(=O)C1CCN(S(=O)(=O)c2ccc(F)cc2)CC1)Nc1ccccc1	-7	/	/	1	-5	/
COc1ccc(-c2cn[nH]c2-c2ccc(O)cc2O)cc1	0	/	/	3	0	/
Cc1[nH]c2ccccc2c1N=Nc1cccc(C(=O)O)c1	-18	3	1.9	3	3	-11
O=C(O)Cn1nnc(-c2ccc(OCc3ccccc3)cc2)n1	-20	/	/	/	/	/
O=C(CN1C(=O)c2ccccc2S1(=O)=O)Nc1cccc(S(=O)(=O)N2CCCCC2)c1	/	/	/	0	2	/
COc1cc(CO)ccc1OCc1ccc(Cl)nc1	-10	/	0.088	4	4	-2
O=[N+]([O-])c1cccc(N/N=C/c2cc([N+](=O)[O-])ccc2O)c1	10	-2	0.0021	1	1	95*
